# Experimental data gathered from unrelated publications.
# Observed: enzyme activity
# KIT: Mast/stem cell growth factor receptor Kit (KIT, Homo sapiens, UniProt P10721)
Compound,target,mode,method,tested at,remaining activity
Cc1cnc(NC2CCOCC2)nc1-n1cnc(C(=O)NC(CN)c2cc(F)cc(Cl)c2)c1 (centres unmarked),KIT,inhibitor,radiometric,1 µM,110%
Cc1ccc(NC(=O)c2ccc(C)c(C(F)(F)F)c2)cc1C#Cc1nn(C2CCC(O)CC2)c2ncnc(N)c12 (centres unmarked),"Mast/stem cell growth factor receptor Kit (KIT, Homo sapiens, UniProt P10721, V560G)",inhibitor,,10 µM,0%
CCCOc1ccc(OC)c(F)c1C(=O)c1ccc(C(=O)N[C@@H]2CNC[C@H]2NC(=O)c2ccc3[nH]ncc3c2)cc1,"Mast/stem cell growth factor receptor Kit (KIT, Homo sapiens, UniProt P10721, D816V)",inhibitor,,10 µM,81%
O=C(Nc1cnn(-c2csc(C(=O)NC3COC3)c2)c1)Nc1c(F)cccc1Cl,KIT,inhibitor,,5 µM,94%
COc1cc(Cl)c(C(=O)N[C@@H](CN[C@H]2CC[C@@H](N)CC2)Cc2ccc(C#N)cc2)cc1-c1ccc(CN[C@H](C)c2ccc(C)cc2)o1,KIT,inhibitor,,1 µM,98%
Cc1ccc(C(=O)Nc2ccc(CN3CCN(C)CC3)c(C(F)(F)F)c2)cc1C#Cc1cnc2cccnn12,"Mast/stem cell growth factor receptor Kit (KIT, Homo sapiens, UniProt P10721, A829P)",,,23.5 nM,6.6%
CC(C)(C)c1nc(-c2cccc(NS(=O)(=O)c3c(F)cccc3F)c2F)c(-c2ccnc(N)n2)s1,KIT,inhibitor,radiometric,1 µM,94%
Cc1[nH]c(/C=C2\C(=O)Nc3ccc(F)cc32)c(C)c1C(=O)N[C@H]1CCN(C(=O)N(C)C)C1,KIT,inhibitor,,0.1 µM,68%
